Screening results deposited in PubChem BioAssay by Sanford-Burnham Center for Chemical Genomics.
CXCR6 block: CXCR6 receptor inhibitors, primary screen, cell-based, beta-arrestin, luminescence, CHO-K1 PathHunter, 1536-well | C-X-C chemokine receptor type 6 (Homo sapiens), O00574 | inhibition, % at 20 µM | 360,000 compounds, 0.36% hits | AID 602244, 2012; in the data active = inhibition above about 34%, passing the limit was not always enough;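 also: antagonist mode with CXCL16 agonist at 10 nM final; 0% = 10 nM CXCL16 with DMSO and 100% = unstimulated wells without agonist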
APJ agonist: agonists of human apelin receptor APJ, primary screen, CHO-K1 cells, PathHunter beta-arrestin, luminescence; P35414; 0% DMSO wells, 100% apelin; activation, % at 20 µM; 330,000 compounds, 0.11% hits; AID 2520, 2010;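 active = activation more than six SD over the plate average, tested at 20 µM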;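 also: 0% = DMSO alone and 100% = apelin-13 at 10 nM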
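assay system = CHO-K1 APJ beta-arrestin complementation cell line | input = cell density 1000 per well | dosing = compound 20 µM once, DMSO 1% | timing = compound 90 min 25 °C, reagent 1 h | measured by = luminescence from split beta-galactosidase complementation, Galacton Star/Emerald II substrate | read-out basis = APJ agonist activity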
APJ antagonist: antagonists of human apelin receptor APJ, primary screen, CHO-K1 cells, beta-arrestin complementation, luminescence; AID 2521, 2010; P35414; 330,000 compounds, 0.32% hits; inhibition, % at 20 µM;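 active = inhibition above about 40% at 20 µM, limit read from the data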;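 also: cells challenged with 10 nM apelin-13 agonist together with compound; plate controls were apelin-13 plus DMSO wells for no effect and DMSO wells lacking apelin-13 for full effect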
CCR6 antag: CCR6 receptor antagonists, primary screen, cell-based, CHO-K1, luminescence, beta-arrestin, uHTS | C-C chemokine receptor type 6 (Homo sapiens), P51684 | CHO-K1 CCR6 PathHunter beta-arrestin, CCL20-stimulated | inhibition, % at 20 µM | 340,000 compounds, 0.49% hits | AID 493098, 2011;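 active = compounds whose inhibition of the agonist-driven luminescence signal at 20 µM reaches about 50%, limit read from the data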;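 also: cells stimulated with CCL20 at 14 nM final; plate controls were DMSO with CCL20 for no effect and DMSO without agonist for full effect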
Target sequence (P51684 whole entry, looked up): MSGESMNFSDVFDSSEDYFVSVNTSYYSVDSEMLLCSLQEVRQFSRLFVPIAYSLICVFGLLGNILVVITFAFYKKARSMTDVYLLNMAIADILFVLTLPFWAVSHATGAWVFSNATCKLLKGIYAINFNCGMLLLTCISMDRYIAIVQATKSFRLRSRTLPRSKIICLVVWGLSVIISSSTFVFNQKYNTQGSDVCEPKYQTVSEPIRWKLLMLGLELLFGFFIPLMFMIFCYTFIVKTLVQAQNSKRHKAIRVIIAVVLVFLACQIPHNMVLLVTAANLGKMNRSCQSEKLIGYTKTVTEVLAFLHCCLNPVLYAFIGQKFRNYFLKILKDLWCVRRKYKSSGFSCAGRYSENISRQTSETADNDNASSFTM
EBI2 antag: EBI2 receptor antagonists, beta-arrestin recruitment, primary screen, cell-based, luminescence, 7a,25-OHC stimulation, uHTS; G-protein coupled receptor 183 (Homo sapiens), P32249; 7a,25-OHC stimulated; inhibition, % at 5 µM; 360,000 compounds, 0.81% hits; AID 651636, 2012; in the data active = inhibition above about 38%;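 also: enzyme fragment complementation signal reports receptor beta-arrestin coupling in cells; 0% = agonist plus DMSO wells and 100% = wells without agonist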
* marks the source's active call; other numbers are inactive results; . = not tested or not shown. An excerpt weighted towards active compounds, which were near 1.5% of everything screened.

SMILES	CXCR6 block	APJ agonist	APJ antagonist	CCR6 antag	EBI2 antag
O=c1nc2cccc3c2=c(/c1=C(\O)c1ccccc1)c1ccccc1c3=O	31	1	26	52*	2
N=C1S/C(=C\c2ccc(-c3cccc(Cl)c3)o2)C(=O)N1c1nccs1	54*	.	.	82*	67*
O=C1ON=C(c2ccccc2)/C1=C/c1ccccc1	-2	4	5	8	-5
O=C(CCN1CCN(C/C=C/c2ccccc2)CC1)Nc1ccc(Cl)cc1	-7	-4	-25	2	-7
NC[C@H](Cc1ccccc1)NCCCCC1CCCCC1	-5	-5	8	0	-9
Cc1cc(C)n(-c2ccccc2C#N)n1	2	0	-6	11	-10
C/C(=N\NC(=S)Nc1ccc(F)cc1)c1ccc2c(c1)OCCO2	30	-6	25	58*	-4
NS(=O)(=O)c1ccc(N=Nc2c(-c3ccccc3)[nH]n(-c3nc(-c4ccccc4)cs3)c2=O)cc1	44*	-2	32	49	2
C#CCOCCOCCOCCNc1nc(N2CCN(C(=O)CCCCCCCCCCNC(=O)[C@H]([C@@H](C)CC)n3cc(CCCCN=C(N)N)nn3)CC2)nc(N2CCN(C(=O)CCCCCCCCCCNC(=O)[C@H](CCCCN)n3cc(C[C@@H](C)CC)nn3)CC2)n1	.	59*	31	.	.
CCN(C(=O)CCS(=O)(=O)c1cccc2nonc12)c1ccc(C)c(C)c1	4	1	25	13	-2
C=CCNC(=O)c1ccc(NC(=O)CC2SC(N3CCCC3)=NC2=O)cc1 (configuration not stated)	7	-3	15	1	-4
O=C1C=CC(=O)c2c(O)c(N3CCN(CCO)CC3)c(Cl)c(O)c21	66*	.	.	102*	-19
CCOc1nc(-c2ccccc2)c2cc(Br)ccc2n1	1	0	-2	19	-5
c1ccc(C2=NN(c3ccccc3)CC2)cc1	-6	-5	5	14	-3
Cc1ccc(NC2=C/C(=N\S(=O)(=O)c3cccs3)c3ccccc3C2=O)c(C)c1	33	-6	24	59*	26
CCc1cccc(NC(=O)c2cccc3c2C(=O)N(C2CCCCC2)C3)c1	-1	-12	9	2	10
Cc1ccc(Nc2c(-c3ccccn3)nc3cccc(C)n23)cc1	42*	-10	23	64*	22
O=C(NCc1ccc(F)cc1)C1CCCN(S(=O)(=O)c2ccc(Br)s2)C1 (configuration not stated)	-5	1	3	15	10
Cc1nnc(SCc2nnc(-c3cccs3)o2)n1Cc1ccccc1	10	-1	-5	2	-11
CC(C)(C)c1ccc(C(=O)NCc2ccccc2)cc1	-12	8	4	7	34
O=[N+]([O-])c1ccc(-c2c(O)c3ccccc3c3nc4ccccc4nc23)cc1	40	-8	37	76*	12
Cn1cccc1C(C#N)c1cccc(F)c1C#N (configuration not stated)	4	-7	34	55*	-11
O=C(O)COc1ccccc1/C=C1\C(=O)Nc2ccc(Br)cc21	9	-4	5	12	8
CC(C)(C)c1cccc(Cn2nnc3ccccc32)c1O	-3	14	10	13	-20
Cc1[nH]n(-c2ccccc2)c(=O)c1C(C[N+](=O)[O-])c1ccc(Br)cc1 (configuration not stated)	45*	2	14	36	1
SMILES	CXCR6 block	APJ agonist	APJ antagonist	CCR6 antag	EBI2 antag
CCN(C(=O)C(C)Sc1ccc(S(=O)(=O)N2CCOCC2)cn1)c1ccccc1 (configuration not stated)	1	-2	-17	-4	-6
Nc1nn(-c2ccccc2)c(N)c1N=Nc1ccccc1	-2	5	-17	-3	7
CS/C(Nc1cc(Cl)ccc1Cl)=C(/C#N)C(=O)c1ccco1	-1	1	-15	11	15
COc1cc(/C=N/NC(=S)NC2CC3CC2C2C=CCC32)ccc1O (configuration not stated)	14	5	5	6	45*
COc1ccccc1N(C(C)=O)C1=C(Cl)C(=O)c2ccccc2C1=O	96*	.	.	.	3
CC1CCN(C(=O)/C(=C/c2ccccc2Cl)c2ccccc2)CC1	2	-1	5	8	-1
O=C1/C(=C/c2ccccc2)CN(C(=O)CCN2CCOCC2)C/C1=C\c1ccccc1	31	.	.	53*	18
COc1ccc(/C=C/c2nc3ccccc3n2Cc2ccccc2OC)cc1	7	-4	21	12	55*
Cc1cc(C(=O)N2CCN(S(=O)(=O)c3ccc(F)c(Cl)c3)CC2)c(C)o1	0	-1	-14	4	-6
CN(C)C(=O)CSc1cccc2cccnc12	55*	-7	35	66*	19
COc1cccc(C(=O)NC(=S)Nc2ccc([N+](=O)[O-])cc2C)c1	16	-6	39	49	3
Cc1ccc(-c2csc(NC(=O)c3ccc(F)cc3)c2C(=O)O)cc1	-7	-3	-28	0	-11
COCc1ccc(C(=O)N2CCCCC2C(=O)Nc2ccc(-n3nc(C)cc3C)cc2)o1 (configuration not stated)	-15	-4	6	-7	1
COc1ccc2cc([C@@H](C)C(=O)O)ccc2c1	2	-3	-5	7	7
COCCN=c1scc(-c2ccc3c(c2)NC(=O)CO3)n1/N=C(\C)c1ccc(O)cc1	56*	-6	0	.	37
CCOC(=O)N1CCN(C(=O)C2CCN(C(=O)c3ccccc3C)CC2)CC1	109*	.	.	.	3
C=CCn1cccc(/C=C/C(=O)c2ccc(C(C)(C)C)cc2)c1=S	19	.	.	37	44*
CN1C(=O)C(N=Nc2ccc([N+](=O)[O-])cc2)SC1=S (configuration not stated)	45*	.	.	86*	-7
Oc1cccc2ccc(/C=C/c3ccccc3Br)nc12	32	-11	34	62*	1
O=C(NCCc1c[nH]c2ccccc12)c1cccc(S(=O)(=O)Nc2ccccc2Cl)c1	-3	2	-16	-18	7
